Test results as given in ChEMBL document CHEMBL1153492, “Design, synthesis, and structure-activity relationships of 1,3-dihydrobenzimidazol-2-one analogues as anti-HIV agents” (Bioorg Med Chem, 2009).
pEC50, pIC50: −log10 of the molar value.

Experiments:
[1] = target: Human immunodeficiency virus type 1 reverse transcriptase (Human immunodeficiency virus 1, UniProt Q72547); assay: Inhibition of HIV1 recombinant RNA-dependent DNA polymerase activity of reverse transcriptase assessed as incorporation of radioactive dTTP into poly(rA)/oligo(dT)
[2] = system: Human immunodeficiency virus 1; assay: Antiviral activity against HIV1 3B infected in human MT4 cells assessed as reduction of virus-induced cytopathic effect after 5 days; format: functional, organism-based; conditions: Human immunodeficiency virus 1, 3B, MT4, 120 h
How it was run: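 MT-4 cells infected with HIV-1 IIIB at about 100-times the CCID50 per ml of cell suspension, plated and mixed with compound, then incubated at 37 °C for 5 days. Viable cell number was then determined. EC50 is the concentration that reduces virus-induced cytopathicity by 50%.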

[3] = Cytotoxicity against human MT4 cells after 5 days; format: cell-based
How it was run: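 Run in MT-4 cells in parallel with the HIV-1 IIIB cytopathicity assay, with 37 °C incubation for 5 days and a read-out of viable MT-4 cell number.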

[4] = Selectivity index, CC50 for human MT4 cells to EC50 for HIV1 3B; format: toxicity, cell-based; conditions: read-out: Ratio CC50/EC50

| Structure (SMILES) | pIC50 [1] | pEC50 [2] | CC50 at 120 h [3] [µM] | selectivity ratio [4] |
| --- | --- | --- | --- | --- |
| O=C(CCl)Nc1ccc(Cl)cc1NS(=O)(=O)c1c(Cl)cccc1Cl | 4.49 | 5.82 | 160 | 107 |
| O=c1[nH]c2ccc(Cl)cc2n1S(=O)(=O)c1c(Cl)cccc1Cl | < 4.00 | 5.82 | > 331 | > 218 |
| O=C1CN(S(=O)(=O)c2cccc(F)c2)c2cc(Cl)ccc2N1 | < 4.40 | 5.15 | 189 | 27 |
| O=C1CN(S(=O)(=O)c2c(F)cccc2F)c2cc(Cl)ccc2N1 | < 4.40 | 4.68 | 180 | 9 |
| O=C1CN(S(=O)(=O)c2ccccc2F)c2cc(Cl)ccc2N1 | < 4.40 | 5.21 | 197 | 32 |
| Cc1cc(C)cc(S(=O)(=O)N2CC(=O)Nc3ccc(Cl)cc32)c1 | < 4.40 | 7.00 | 80.6 | 782 |
| O=C1CN(S(=O)(=O)c2cc(F)cc(F)c2)c2cc(Cl)ccc2N1 | < 4.40 | 4.85 | 187 | 13 |
| N#Cc1cccc(S(=O)(=O)Nc2cc(Cl)ccc2NC(=O)CCl)c1 | 3.55 | < 3.81 | > 156 | < 1 |
| O=C1CN(S(=O)(=O)c2cc(Cl)cc(Cl)c2)c2cc(Cl)ccc2N1 | < 4.40 | 4.57 | ≥ 206 | > 8 |
| O=c1[nH]c2ccc(Cl)cc2n1S(=O)(=O)c1ccc(F)cc1 | < 4.40 | 4.44 | ≥ 355 | ≥ 10 |
| O=C1CN(S(=O)(=O)c2ccc(F)cc2)c2cc(Cl)ccc2N1 | < 4.40 | < 3.76 | 172 | < 1 |
| N#Cc1cccc(S(=O)(=O)N2CC(=O)Nc3ccc(Cl)cc32)c1 | < 4.40 | ≤ 4.32 | 186 | ≤ 4 |
| O=C(CCl)Nc1ccc(Cl)cc1NS(=O)(=O)c1c(F)cccc1F | 4.52 | 5.16 | 175 | 25 |
| O=C(CCl)Nc1ccc(Cl)cc1NS(=O)(=O)c1cc(F)cc(F)c1 | 4.56 | 4.95 | 179 | 16 |
| O=C1Nc2ccc(Cl)cc2[C@@](C#CC2CC2)(C(F)(F)F)O1 [EFAVIRENZ] |  |  | > 6 |  |
| Cc1ccnc2c1NC(=O)c1cccnc1N2C1CC1 [NEVIRAPINE] |  |  | > 15 |  |

The remaining compounds from weak to strong by pIC50 [1], led by results:

| pIC50 [1] | pEC50 [2] | Structure (SMILES) | CC50 at 120 h [3] [µM] | selectivity ratio [4] |
| --- | --- | --- | --- | --- |
| 4.80 | 5.05 | O=C(CCl)Nc1ccc(Cl)cc1NS(=O)(=O)c1cc(Cl)cc(Cl)c1 | > 292 | > 32 |
| 5.47 | 7.33 | Cc1cc(C)cc(S(=O)(=O)Nc2cc(Cl)ccc2NC(=O)CCl)c1 | 35.1 | 747 |
| 5.78 | 5.96 | O=C1CN(S(=O)(=O)c2c(Cl)cccc2Cl)c2cc(Cl)ccc2N1 | > 319 | > 293 |
| 6.07 | 6.64 | O=c1[nH]c2ccc(Cl)cc2n1S(=O)(=O)c1ccccc1F | > 383 | > 1660 |
| 6.44 | 6.83 | N#Cc1cccc(S(=O)(=O)n2c(=O)[nH]c3ccc(Cl)cc32)c1 | 205 | 1360 |
| 6.88 | 7.37 | O=c1[nH]c2ccc(Cl)cc2n1S(=O)(=O)c1cccc(F)c1 | 128 | 2960 |
| 8.52 | 7.32 | O=c1[nH]c2ccc(Cl)cc2n1S(=O)(=O)c1cc(Cl)cc(Cl)c1 | 179 | 3740 |
